# Source: PubChem
# Autophagy HCS: autophagy modulators in MEF cells, primary screen, imaging, high-content, MEF GFP-LC3; MEF GFP-LC3 puncta imaging; test concentration mostly 10 µM; calls only at 10 µM (by protocol); 190,000 tested, 0.98% active; AID 463193, 2010;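 active = percentage of spot-positive cells more than 3 SD above its plate mean, without a fluorescence outlier flag or 80% toxicity; inconclusive = no clear call, values can overlap the other calls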;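 note: spot-positive cell cutoff set from DMSO-treated cells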
# MT stabilizer: microtubule stabilizers in HeLa cells, primary screen, imaging, high-content imaging; HeLa tubulin immunostaining HCS, 24 h; share of cells brighter than vehicle mean+2SD; % tubulin-high responders, % at 10 µM; 200,000 tested, 0.83% active; AID 2205, 2009;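 active = plate Z-score above 3 for both tubulin-high and condensed-nucleus cell shares, with cell loss under 80%, at 10 µM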;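 note: anti alpha tubulin signal scored within the nucleus-defined area of each cell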
# bCat nuc transl: modulators of beta-catenin nuclear translocation, primary screen, imaging, HeLa cells, immunofluorescence, high-content. nuclear translocation activity, % at 5 µM. 190,000 tested, 0.3% active;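 active = nuclear translocation activity above 50% at 5 µM, with a well cell count of 50 or more; inconclusive = wells under 50 cells across six images, flagged as toxic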;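 note: per-cell ratio of nuclear to cytoplasmic median beta-catenin stain intensity; plate controls were DMSO negative control for no effect and GSK-3 inhibitor IX positive control for full effect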
#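 System: Human HeLa cells, endogenous beta-catenin | Compound dosing: 5 µM primary, 0.02–20 µM confirmation | Timing: 24 h compound exposure at 37°C, 5% CO2 | Measured by: Fluorescence imaging of beta-catenin antibody stain plus DAPI | Read-out basis: % activation of per-cell nuclear versus cytoplasmic median beta-catenin signal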
# Insulin prom up: insulin promoter activators in MIN6 cells, imaging, high-content screening, mouse beta cells. z-score at 5 µM. AID 1625, 2009. MIN6 insulin promoter-GFP reporter; active compounds read high. 190,000 tested, 0.3% active;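 active = z-score above 3 at 5 µM with at least 500 cells counted in the well; inconclusive = wells under 500 cells, flagged as cytotoxic or low count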
# Dynein cargo inh: inhibitors of GR-EGFP nuclear translocation, primary screen, dynein cargo transport inhibitor project, imaging, high-content, 3617.4 mouse cells; test concentration mostly 20 µM; stimulated with dexamethasone, 1 µM; active compounds read low; z-score, hits read low; 220,000 tested, 0.47% active; AID 1381, 2008;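 active = plate z-score of nuclear minus cytoplasmic receptor signal below a set negative limit, without overly bright fluorescence or cell loss, cut at about -3.5 in these data, passing the limit was not always enough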;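 note: z-score of nuclear minus cytoplasmic ring GR-EGFP intensity difference per well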
#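 Schedule: 48 h induction, then 1 h compound, then 30 min agonist, 37 °C. Buffer or medium: tetracycline-free induction medium containing charcoal-stripped FBS. Reagent: 1.0 µM final dexamethasone stimulus. Evaluation: nuclear versus cytoplasmic GR-EGFP signal, averaged per well. Signal: high-content fluorescence imaging after fixation.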
# Numbers without * were called inactive; i = inactive; ? = inconclusive; . = no result given; + = active, no number. This is a sample that favours compounds with a hit; in the whole collection about 2.3% have one here.
SMILES,Autophagy HCS,MT stabilizer,bCat nuc transl,Insulin prom up,Dynein cargo inh
COc1ccc(CN2C=C3C(=O)C(C)(OC(=O)C4CCCC4)C(=O)C=C3C=C2c2ccsc2)cc1 (centres undefined),.,.,50.1*,0.31,0.754
CCn1c(NCc2cc(Cl)ccc2O)nc2ccccc21,.,.,0.1,-0.22,-0.467
Cc1ccc(S(=O)(=O)Oc2ccccc2/C=N/NC(N)=S)cc1,+,32.1,32.6,-1.49,-0.287
O=C(c1cc(-c2cccnc2)nc2ccccc12)N1CCCc2ccccc21,i,13.9*,-3.4,0.64,0.618
CC(=O)NCCc1nc2ccccc2n1Cc1cccc(C)c1,.,.,0.1,0.6,0.162
O=C(Oc1ccc(Br)cc1C(=O)/C=C/c1ccccc1F)c1ccco1,i,2.4,.,.,-5.76*
CCOC(=O)c1c(C)[nH]c(C(=O)OCC(=O)N2CCc3ccccc32)c1C,+,4.5,-4.1,0.62,4.16
CCC(C)c1ccccc1NC(=O)COC(=O)c1ccc2[nH]c3c(c2c1)CCCC3 (centres undefined),i,12.6*,0.4,-0.52,1.18
O=C(CCc1nc(-c2cccs2)no1)NCc1ccc(F)cc1Cl,+,2.3,.,-1.11,-0.104
COc1ccc(NC(=O)/C(C#N)=C/C=C/c2ccco2)cc1,i,23.6*,43.2,1.77,0.224
CCC(=Nc1ccccc1OC)C1=C(O)CC(c2ccccc2)CC1=O (centres undefined),i,15.1*,32.5,-0.1,1.21
CCN(CC)S(=O)(=O)c1ccc(OCCNS(C)(=O)=O)cc1,i,4.3,0.7,-0.16,-0.807
Cc1ccc(NC2=Nc3ccccc3N3C2=Nc2c(c(C)nn2-c2ccccc2)C3c2ccc(O)c(O)c2)cc1 (centres undefined),+,4.2,5.4,0.49,-0.608
O=C(N/N=C/c1cn(-c2ccccc2)nc1-c1ccc(F)cc1)c1ccc2c(c1)OCO2,i,16.1*,0.6,-0.44,-0.389
CCS(=O)(=O)N1CCC(C(=O)NCC2CCCO2)CC1 (centres undefined),i,2.4,-1.3,1.79,-0.203
O=C(C1=C(c2ccccc2)C(=O)c2ccccc2C1=O)c1ccccc1,+,4.7,-0.3,?,-1.05
O=c1[nH]c2ccc(F)cc2[nH]c1=O,+,4.5,1.0,0.15,0.419
CCCCCC1CCC(c2n[nH]c(=S)n2C)CC1 (centres undefined),i,1.3,-0.9,0.79,0.732
Nc1ccc(-c2nc3nc(N)nc(N)c3nc2-c2ccc(N)cc2)cc1,.,.,-1.8,4.9*,1.27
COc1ccc(C(=O)c2ccc(OC)cc2OC)cc1,.,.,55.7*,-0.12,0.141
COc1ccc(OC)c(Cc2nnc(CCC(=O)N3CCCCC3c3nccs3)o2)c1 (centres undefined),i,1.8,-1.2,0.31,-0.106
COc1ccccc1NC(=O)N(Cc1ccco1)Cc1cc2ccc(C)c(C)c2[nH]c1=O,i,57.1,121.8*,-2.04,3.73
CN(C)c1ccc(/C=N/NC(=O)c2ccc(Cl)cc2)cc1,i,1.2,.,.,-0.399
Cn1cccc1/C=C1\Cc2ccccc2C1=O,i,3.1,.,-0.37,-0.17
O=C(CC1(O)C(=O)N(C/C=C/c2ccccc2)c2ccccc21)c1ccccn1 (centres undefined),+,3.8,1.6,0.75,-0.545
SMILES,Autophagy HCS,MT stabilizer,bCat nuc transl,Insulin prom up,Dynein cargo inh
N#C/C(=C\c1ccc(N2CCOCC2)o1)c1ccccc1,i,4.7,0.7,.,-0.141
Cc1cccc(C2C3=C(Nc4[nH]n(-c5ccccc5)c(=O)c42)c2ccccc2C3=O)c1 (centres undefined),+,4.0,-0.1,-4.1,-0.205
Cc1nnc(SCC(=O)N2CCCC2)n(N)c1=O,i,1.9,-4.1,0.29,-0.972
CCc1ccc(/C=N/NC(=O)c2cc(-c3ccncc3)nc3ccccc23)s1,i,9.4,66.1*,0.45,0.764
CCN(CC)c1cc(C)c(C#N)c2nc3ccccc3n12,.,.,3.9,-0.47,0.998
CCOC(=O)Cc1csc(NC(=O)c2ccc(Cl)nc2)n1,i,36.8*,1.3,-0.25,0.261
Cc1ccc(S(=O)(=O)NCCC(=O)Nc2nnc(C3CC3)s2)cc1C,i,5.5,-6.8,.,1.99
CCCCCCC(=O)N(O)C1CC(=O)N(c2ccc(Br)cc2)C1=O (centres undefined),i,5.3,-5.8,-0.19,-0.897
CCN(CC(=O)NC(C)(C)C)C(=O)C(c1ccccc1)c1ccccc1,i,3.5,-0.4,-0.52,0.507
CCc1nnc(NC(=O)CSc2nnc(COc3ccc(C)cc3)n2-c2ccccc2)s1,i,33.2*,0.4,0.45,1.64
CCC(=O)NC1CCN(C(=S)NC)CC1,i,0.6,1.4,0.04,-0.538
CNC(=O)NC(=O)CSc1nnc(C(F)(F)F)n1C,i,2.1,-4.8,-0.53,-0.701
Cc1nc(SCc2c(F)cccc2Cl)n[nH]1,i,3.2,.,0.29,1.3
N=c1c2c(-c3ccccc3)c(-c3ccccc3)n(Cc3ccco3)c2ncn1CCCN1CCOCC1,i,44.1,6.9,-1.16,-0.639
COc1ccc(C2SCC(=O)N2CCc2ccc(OC)c(OC)c2)cc1 (centres undefined),i,18.1*,82.0*,-0.28,1.01
COc1ccc(C2=CC(=O)OC(C)(c3ccccc3)O2)cc1 (centres undefined),i,9.8*,51.4*,0.3,-0.432
COc1ccccc1Nc1nc(Cl)c(C=O)s1,i,3.7,1.1,3.19*,-0.912
CCCCN(C(=O)CSc1nnc(Nc2ccccc2)s1)c1c(N)n(CCC)c(=O)[nH]c1=O,i,2.0,-1.1,0.13,0.248
Cc1ccc(C)c(N/C(N)=N/c2nc(C)cc(C)n2)c1,i,0.6,-0.3,0.32,-0.718
COC(=O)NC(=S)Nc1ccc(Oc2ccc(Cl)cc2Cl)c(Cl)c1,i,26.0*,-2.7,.,-0.725
Cc1[nH]c2ccccc2c1C(=O)CCl,+,2.3,4.2,-0.65,-3.02
COc1ccc(-c2[nH]n(-c3ccc([N+](=O)[O-])cc3)c(=O)c2C=NCc2ccc(F)cc2)cc1,+,5.8,-1.0,-0.15,0.167
Cn1c(C(=O)N2CCC(C(=O)N3CCN(Cc4ccc5c(c4)OCO5)CC3)CC2)cc2sccc21,i,3.3,-2.8,4.67*,-0.308
O=C(/C=C/c1cccs1)N1CCC2(CC1)Oc1ccc(Cl)cc1C(=O)C21CC(c2cccnc2)=NO1 (centres undefined),.,.,52.4*,-1.02,-0.331
Cc1nc2c(C)cccc2cc1C(=O)N/N=C/c1ccc(N(C)C)cc1,i,40.0*,38.9,0.63,-1.13
C/C(=N\Nc1ccc2nncn2n1)c1ccc(Br)s1,.,.,-0.1,-0.4,0.00109
O=C(NCC1CCN(S(=O)(=O)c2ccccc2)CC1)Nc1ccc(F)cc1F,.,.,-2.4,-0.36,-0.315
CC(C)Cn1cnc2c(c(-c3ccccc3)c(-c3ccccc3)n2Cc2ccco2)c1=N,+,1.7,.,-3.58,-1.24
